Experimental data published in ChEMBL document CHEMBL5154764, “Development of small molecules that work cooperatively with ciprofloxacin to clear salmonella biofilms in a chronic gallbladder carriage model” (Eur J Med Chem, 2022).
Activity calls are given as the source filed them. The rule behind the calls is not given here.

Assays:
Salmonella typhimurium [1] = experiment: Antibiofilm activity against Salmonella typhimurium ATCC 14028 assessed as inhibition of biofilm formation incubated for 24 hrs by crystal violet staining based spectrophotometry; type: functional, organism-based, Salmonella enterica subsp. enterica serovar Typhimurium; details: Salmonella enterica, ATCC 14028, 24 h
How it was run: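 LB overnight cultures (37 °C) set to OD600 0.8, diluted 1:100 into TSB diluted 1:20 in water. Compound at 0.2–100 μM or DMSO added at inoculation. Grown 24 h at 30 °C with nutation, washed, heat-fixed (60 °C, 1 h), stained with crystal violet, dye solubilized in acetic acid, read at 570 nm. IC50 from variable-slope fit of % biofilm vs log concentration. Mean ± SD of three biological replicates.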

Salmonella typhimurium [2] = experiment: Antibiofilm activity against Salmonella typhimurium ATCC 14028 assessed as biofilm dispersal effect incubated for 24 hrs by crystal violet staining based spectrophotometry; type: functional, organism-based, Salmonella enterica subsp. enterica serovar Typhimurium; details: Salmonella enterica, ATCC 14028, 24 h
How it was run: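 Biofilms grown 24 h at 30 °C with nutation in TSB diluted 1:20, from 1:100-diluted LB overnight cultures set to OD600 0.8. Crystal violet staining, acetic acid solubilization, 570 nm read-out. EC50 from variable-slope fit of % biofilm remaining vs log concentration. Mean ± SD of three biological replicates.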

Salmonella typhimurium [3] = experiment: Antibacterial activity against Salmonella typhimurium ATCC 14028 assessed as bacterial growth inhibition at >=100 uM; type: functional, organism-based; details: Salmonella enterica subsp. enterica serovar Typhimurium
Salmonella typhimurium [4] = experiment: Antibacterial activity against Salmonella typhimurium ATCC 14028 assessed as bacterial growth inhibition at >= 50 uM; type: functional, organism-based; details: Salmonella enterica subsp. enterica serovar Typhimurium
Salmonella typhimurium [5] = experiment: Antibacterial activity against Salmonella typhimurium ATCC 14028 assessed as bacterial growth inhibition at >=12.5 uM; type: functional, organism-based; details: Salmonella enterica subsp. enterica serovar Typhimurium
Salmonella typhimurium [6] = experiment: Antibacterial activity against Salmonella typhimurium ATCC 14028 infected in 129X1/SvJ NRAMP +/+ mouse gallstone model assessed as log reduction in bacterial burden in gallblader at 5 mg/kg/day, ip administered for 5 to 15 consecutive days of post infection and measured on day 15 in presence of 1 mg/kg/day ciprofloxacin; type: functional, Salmonella enterica subsp. enterica serovar Typhimurium; details: time 10 day
How it was run: (§1)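 129X1/SvJ NRAMP+/+ mice given a lithogenic diet (chow plus 1% cholesterol, 0.5% cholic acid) for 8 weeks. Infected i.p. with ~10^3 CFU in 200 μL PBS. Treated daily i.p. on days 5–15 post-infection; vehicle 5% DMSO in PBS. Day 15: gallbladder, liver and spleen homogenized in 1 mL PBS, serially diluted and plated on LB agar (37 °C, 16 h) for CFU counts. One-way ANOVA with Tukey correction.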

Salmonella typhimurium [7] = experiment: Antibacterial activity against Salmonella typhimurium ATCC 14028 infected in 129X1/SvJ NRAMP +/+ mouse gallstone model assessed as reduction in bacterial burden in spleen at 5 mg/kg/day, ip administered for 5 to 15 consecutive days of post infection and measured on day 15 in presence of 4 mg/kg/day ciprofloxacin; type: functional, organism-based; details: Salmonella enterica subsp. enterica serovar Typhimurium, time 10.0 day; how it was run: as §1
Salmonella typhimurium [8] = experiment: Antibacterial activity against Salmonella typhimurium ATCC 14028 infected in 129X1/SvJ NRAMP +/+ mouse gallstone model assessed as reduction in bacterial burden in liver at 5 mg/kg/day, ip administered for 5 to 15 consecutive days of post infection and measured on day 15 in presence of 4 mg/kg/day ciprofloxacin; type: functional, organism-based; details: Salmonella enterica subsp. enterica serovar Typhimurium, time 10.0 day; how it was run: as §1
Salmonella typhimurium [9] = experiment: Antibacterial activity against Salmonella typhimurium ATCC 14028 infected in 129X1/SvJ NRAMP +/+ mouse gallstone model assessed as reduction in bacterial burden in gallblader at 5 mg/kg/day, ip administered for 5 to 15 consecutive days of post infection and measured on day 15 in presence of 4 mg/kg/day ciprofloxacin; type: functional, organism-based; details: Salmonella enterica subsp. enterica serovar Typhimurium, time 10.0 day; how it was run: as §1

SMILES | IC50 (Salmonella typhimurium [1]) [µM] | EC50 (Salmonella typhimurium [2]) [µM] | further results
CN(Cc1ccsc1)CC1CCN(Cc2ccccc2F)CC1 | 8.8 | 125 | –
CN(Cc1ccsc1)CC1CCN(CCc2cccc(Br)c2)CC1 | 3.6 | 83 | growth inhibition (GI) (Salmonella typhimurium [3]): Active
CN(Cc1ccsc1)CC1CCN(Cc2ccccc2)CC1 | 26.7 | > 12000 | –
CN(Cc1ccsc1)CC1CCN(CCc2cccc(Cl)c2)CC1 | 2 | 135 | growth inhibition (GI) (Salmonella typhimurium [3]): Active
CN(Cc1ccsc1)CC1CCN(Cc2cccc(F)c2)CC1 | 8.7 | 1050 | –
CN(Cc1ccsc1)CC1CCN(Cc2ccc(Cl)c(Cl)c2)CC1 | 3.9 | 55 | –
CN(Cc1ccsc1)CC1CCN(CCc2ccccc2C(F)(F)F)CC1 | 12.7 | 60 | –
CN(Cc1ccsc1)CC1CCN(CCc2ccc(Cl)cc2Cl)CC1 | 2.5 | 22 | –
CN(Cc1ccsc1)CC1CCN(CCc2ccc(I)cc2)CC1 | 2.6 | 89 | growth inhibition (GI) (Salmonella typhimurium [4]): Active
CN(Cc1ccsc1)CC1CCN(Cc2cccc(I)c2)CC1 | 10 | 92 | –
CN(Cc1ccsc1)CC1CCN(CCc2cc(Cl)cc(Cl)c2)CC1 | 1.6 | 45 | growth inhibition (GI) (Salmonella typhimurium [4]): Active
CN(Cc1ccsc1)CC1CCN(CCc2ccc(-c3ccccc3)cc2)CC1 | – | – | growth inhibition (GI) (Salmonella typhimurium [5]): Active; log(activity) (Salmonella typhimurium [6]): 3.5
COc1ccccc1CCN1CCC(CN(C)Cc2ccsc2)CC1 | 16.9 | 11800 | –
CN(Cc1ccsc1)CC1CCN(CCc2cc(F)cc(F)c2)CC1 | > 200 | > 12000 | growth inhibition (GI) (Salmonella typhimurium [4]): Active
CN(Cc1ccsc1)CC1CCNCC1 | 138 | 442 | –
CN(Cc1ccsc1)CC1CCN(CCCc2ccccc2F)CC1 | 11.5 | 221 | –
CN(Cc1ccsc1)CC1CCN(Cc2ccccc2Br)CC1 | 4.9 | 79 | –
CN(Cc1ccsc1)CC1CCN(CCc2ccc(Cl)c(Cl)c2)CC1 | 1.4 | 45 | growth inhibition (GI) (Salmonella typhimurium [4]): Active
CN(Cc1ccsc1)CC1CCN(CCc2cc(Br)cc(Br)c2)CC1 | 3.4 | 42 | growth inhibition (GI) (Salmonella typhimurium [3]): Active
CNCC1CCN(CCc2ccccc2F)CC1 | – | – | growth inhibition (GI) (Salmonella typhimurium [3]): Active
CN(Cc1ccsc1)CC1CCN(Cc2cccc(Br)c2)CC1 | 6.5 | 142 | –
CN(Cc1ccsc1)CC1CCN(CCCc2ccccc2)CC1 | 78.1 | > 12000 | –
CN(Cc1ccsc1)CC1CCN(Cc2cccc(Cl)c2)CC1 | 5.2 | 299 | –
CN(Cc1ccsc1)CC1CCN(CCc2ccc(Br)cc2)CC1 | 3 | 57 | –
CN(Cc1ccsc1)CC1CCN(CCCc2ccccc2Cl)CC1 | 5.4 | 59 | –
CN(Cc1ccsc1)CC1CCN(Cc2ccccc2C(F)(F)F)CC1 | 20.9 | 140 | growth inhibition (GI) (Salmonella typhimurium [3]): Active
CN(Cc1ccsc1)CC1CCN(CCc2ccc(Cl)cc2)CC1 | 3 | 69 | –
CN(Cc1ccsc1)CC1CCN(CCc2cccc(Cl)c2Cl)CC1 | – | – | log(activity) (Salmonella typhimurium [6]): 1.5

SMILES | IC50 (Salmonella typhimurium [1]) [µM] | EC50 (Salmonella typhimurium [2]) [µM] | further results
CN(Cc1ccsc1)CC1CCN(CCc2ccc(Br)c(Br)c2)CC1 | – | – | growth inhibition (GI) (Salmonella typhimurium [5]): Active; Activity (Salmonella typhimurium [7]): Active; log(activity) (Salmonella typhimurium [6]): 4.5; Activity (Salmonella typhimurium [8]): Active; Activity (Salmonella typhimurium [9]): Active
CN(Cc1ccsc1)CC1CCN(Cc2cc(Cl)ccc2Cl)CC1 | 15.8 | 196 | –
CN(Cc1ccsc1)CC1CCN(CCc2ccccc2)CC1 | 21.2 | > 12000 | –
CN(Cc1ccsc1)CC1CCN(Cc2ccccc2I)CC1 | 5.4 | 79 | –
CN(Cc1ccsc1)CC1CCN(Cc2cccc(F)c2F)CC1 | 146 | 870 | growth inhibition (GI) (Salmonella typhimurium [3]): Active
CN(Cc1ccsc1)CC1CCN(CCc2cccc(F)c2)CC1 | 6.9 | 388 | –
CN(Cc1ccsc1)CC1CCN(Cc2ccc(Br)c(Br)c2)CC1 | 11.9 | 32 | –
CN(Cc1ccsc1)CC1CCN(Cc2cccc(Cl)c2Cl)CC1 | 2.7 | 70 | –
CN(Cc1ccsc1)CC1CCN(CCc2ccccc2Cl)CC1 | 6 | 232 | –
CN(Cc1ccsc1)CC1CCN(Cc2ccc(Cl)cc2)CC1 | 5.9 | 934 | –
CN(Cc1ccsc1)CC1CCN(CCc2cccc3ccccc23)CC1 | 2.5 | 28 | growth inhibition (GI) (Salmonella typhimurium [4]): Active
CN(Cc1ccsc1)CC1CCN(CCc2cccc(I)c2)CC1 | 4 | 44 | –
CN(Cc1ccsc1)CC1CCN(CCc2ccccc2I)CC1 | 4.3 | 60 | growth inhibition (GI) (Salmonella typhimurium [4]): Active
CN(Cc1ccsc1)CC1CCN(CCc2ccc(F)c(F)c2)CC1 | 3 | 87 | –
CN(Cc1ccsc1)CC1CCN(CCc2c(F)cccc2F)CC1 | 6.3 | 138 | –
CN(Cc1ccsc1)CC1CCN(Cc2cc(F)cc(F)c2)CC1 | 14.2 | > 12000 | –
CN(Cc1ccsc1)CC1CCN(Cc2ccc(Br)cc2)CC1 | 8.5 | 127 | –
CN(Cc1ccsc1)CC1CCN(Cc2ccc(F)cc2)CC1 | 12.9 | 443 | –
CN(Cc1ccsc1)CC1CCN(CCc2ccc(F)cc2)CC1 | 16.8 | 235 | –
CN(Cc1ccsc1)CC1CCN(Cc2c(F)cccc2F)CC1 | > 200 | > 12000 | growth inhibition (GI) (Salmonella typhimurium [3]): Active
CN(Cc1ccsc1)CC1CCN(Cc2ccccc2Cl)CC1 | 2.7 | 1810 | –
CN(Cc1ccsc1)CC1CCN(CCc2ccccc2Br)CC1 | 7.2 | 308 | –
CC(C)c1ccc(CCN2CCC(CN(C)Cc3ccsc3)CC2)cc1 | 2.3 | 123 | growth inhibition (GI) (Salmonella typhimurium [5]): Active
CN(Cc1ccsc1)CC1CCN(Cc2ccc(F)c(F)c2)CC1 | 7.2 | 3800 | –
CN(Cc1ccsc1)CC1CCN(CCc2cccc(-c3ccccc3)c2)CC1 | 1.8 | 31 | growth inhibition (GI) (Salmonella typhimurium [5]): Active
Cc1ccccc1CN1CCC(CN(C)Cc2ccsc2)CC1 | 6.3 | 247 | –
CN(Cc1ccsc1)CC1CCN(Cc2ccc(I)cc2)CC1 | 5.7 | 77 | –
